Results from ChEMBL document CHEMBL1131460, “2-substituted (2SR)-2-amino-2-((1SR,2SR)-2-carboxycycloprop-1-yl)glycines as potent and selective antagonists of group II metabotropic glutamate receptors. 2. Effects of aromatic substitution, pharmacological characterization, and bioavailability” (J Med Chem, 1998).
pIC50: −log10 of the molar value.

Tests used:
[1] = system: Rattus norvegicus; experiment: Area under curve was evaluated in rat brain when administered perorally at a dose of 100 mg/kg for 4 or 6 hours; assay type: ADME, organism-based; set-up: dose 100 mg/kg, route oral; settings: in vivo, po
[2] = Half-life in rat brain when administered intravenously at a dose of 10 mg/kg; assay type: ADME, organism-based; set-up: dose 10 mg/kg, route intravenous; settings: iv
[3] = system: Rattus norvegicus; experiment: Area under curve was evaluated in rat brain when administered intravenously at a dose of 10 mg/kg for 4 or 6 hours; assay type: ADME, organism-based; set-up: dose 10 mg/kg, route intravenous; settings: in vivo, iv
[4] = Time of maximum concentration achieved in rat plasma when administered intraperitoneally at a dose of 10 mg/kg; assay type: ADME, organism-based; set-up: dose 10 mg/kg, route intraperitoneal; settings: ip
Outline: (§1)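 Male Fischer 344 rats dosed iv or ip at 10 mg/kg, or orally at 10 or 100 mg/kg; five rats per route and dose. Blood and brain taken from one rat per time point (0.25, 0.5, 1, 2, 4 h after iv/ip; 0.5, 1, 2, 4, 6 h after po). Plasma and brain homogenates derivatized, extracted, assayed by negative-ion chemical ionization GCMS (LOQ 100 pg/mL plasma, 1 ng/g brain).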

[5] = system: Rattus norvegicus; experiment: Area under curve was evaluated in rat plasma when administered perorally at a dose of 100 mg/kg for infinite hours; assay type: ADME, organism-based; set-up: time infinity, dose 100 mg/kg, route oral; settings: in vivo, po
Outline: (§2)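 Male Fischer 344 rats were dosed at 10 mg/kg iv, 10 mg/kg ip, or 10 or 100 mg/kg po, with five rats per route and dose. One rat was sampled for blood and brain at each time: 0.25, 0.5, 1, 2 and 4 h after iv/ip, and 0.5, 1, 2, 4 and 6 h after po. Plasma and brain homogenates were derivatized, extracted and quantified by negative-ion chemical ionization GCMS (LOQ 100 pg/mL plasma, 1 ng/g brain).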

[6] = in vivo; settings: brain, ip, 10 mg/kg
[7] = Time of maximum concentration achieved in rat brain when administered intraperitoneally at a dose of 10 mg/kg; assay type: ADME, organism-based; set-up: dose 10 mg/kg, route intraperitoneal; settings: ip; outline: as §1
[8] = Brain concentration after 1 hr at a dose of 100 mg/kg when administered perorally; settings: po
[9] = Brain concentration after 0.5 h at a dose of 100 mg/kg when administered perorally; settings: po
[10] = Brain concentration after 0.5 hr at a dose of 10 mg/kg when administered intravenously; settings: iv
[11] = system: Rattus norvegicus; experiment: Area under curve was evaluated in rat plasma when administered intraperitoneally at a dose of 10 mg/kg for infinite hours; assay type: ADME, organism-based; set-up: time infinity, dose 10 mg/kg, route intraperitoneal; settings: in vivo, ip; outline: as §2
[12] = Plasma concentration after 2 hr at a dose of 10 mg/kg when administered intraperitoneally; settings: ip
[13] = Time of maximum concentration achieved in rat brain when administered intravenously at a dose of 10 mg/kg; assay type: ADME, organism-based; set-up: dose 10 mg/kg, route intravenous; settings: iv; outline: as §1
[14] = Time of maximum concentration achieved in rat brain when administered perorally at a dose of 10 mg/kg; assay type: ADME, organism-based; set-up: dose 10 mg/kg, route oral; settings: po; outline: as §1
[15] = system: Rattus norvegicus; experiment: Area under curve was evaluated in rat plasma when administered perorally at a dose of 10 mg/kg for 4 or 6 hours; assay type: ADME, organism-based; set-up: dose 10 mg/kg, route oral; settings: in vivo, po; outline: as §2
[16] = system: Rattus norvegicus; experiment: Area under curve was evaluated in rat brain when administered intraperitoneally at a dose of 10 mg/kg for 4 or 6 hours; assay type: ADME, organism-based; set-up: dose 10 mg/kg, route intraperitoneal; settings: in vivo, ip
[17] = Binding affinity for Group II Metabotropic glutamate receptor was measured using [3H]glutamate in rat forebrain membranes; assay type: cell membranes, Membrane
Outline: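 ACPD-sensitive [³H]glutamate binding to group II mGluRs in rat forebrain membranes, reported as IC50. Most values are single-point determinations; others are averages of two or three determinations. Values in parentheses are percent radioligand displacement at 1 μM.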

[18] = in vivo; settings: plasma, iv, 10 mg/kg
[19] = system: Rattus norvegicus; experiment: Bioavailability was evaluated in rat plasma when administered intraperitoneally at a dose of 10 mg/kg; assay type: ADME, organism-based; settings: in vivo, ip
[20] = Maximum concentration achieved in rat brain when administered intraperitoneally at a dose of 10 mg/kg; assay type: ADME, organism-based; set-up: dose 10 mg/kg, route intraperitoneal; settings: ip; outline: as §1
[21] = Plasma concentration after 6 hr at a dose of 100 mg/kg when administered perorally; settings: po
[22] = Plasma concentration after 1 hr at a dose of 10 mg/kg when administered perorally; settings: po
[23] = Plasma concentration after 4 hr at a dose of 10 mg/kg when administered perorally; settings: po
[24] = system: Rattus norvegicus; experiment: Area under curve was evaluated in rat brain when administered intravenously at a dose of 10 mg/kg for infinite hours; assay type: ADME, organism-based; set-up: time infinity, dose 10 mg/kg, route intravenous; settings: in vivo, iv
[25] = Half-life in rat plasma when administered perorally at a dose of 100 mg/kg; assay type: ADME, organism-based; set-up: dose 100 mg/kg, route oral; settings: po; outline: as §1
[26] = Time of maximum concentration achieved in rat plasma when administered intravenously at a dose of 10 mg/kg; assay type: ADME, organism-based; set-up: dose 10 mg/kg, route intravenous; settings: iv; outline: as §1
[27] = Half-life in rat plasma when administered intravenously at a dose of 10 mg/kg; assay type: ADME, organism-based; set-up: dose 10 mg/kg, route intravenous; settings: iv; outline: as §2
[28] = in vivo; settings: brain, iv, 10 mg/kg
[29] = Brain concentration after 2 hr at a dose of 100 mg/kg when administered perorally; settings: po
[30] = Time of maximum concentration achieved in rat plasma when administered perorally at a dose of 10 mg/kg; assay type: ADME, organism-based; set-up: dose 10 mg/kg, route oral; settings: po; outline: as §1
[31] = Maximum concentration achieved in rat brain when administered perorally at a dose of 100 mg/kg; assay type: ADME, organism-based; set-up: dose 100 mg/kg, route oral; settings: po; outline: as §1
[32] = Time of maximum concentration achieved in rat brain when administered perorally at a dose of 100 mg/kg; assay type: ADME, organism-based; set-up: dose 100 mg/kg, route oral; settings: po; outline: as §1
[33] = system: Rattus norvegicus; experiment: Area under curve was evaluated in rat brain when administered perorally at a dose of 10 mg/kg for 4 or 6 hours; assay type: ADME, organism-based; set-up: dose 10 mg/kg, route oral; settings: in vivo, po
[34] = in vivo; settings: brain, iv, 10 mg/kg; remark: listed apart in the source
[35] = Brain concentration after 0.5 hr at a dose of 10 mg/kg when administered perorally; settings: po
[36] = Brain concentration after 2 hr at a dose of 10 mg/kg when administered perorally; settings: po
[37] = Half-life in rat brain when administered intraperitoneally at a dose of 10 mg/kg; assay type: ADME, organism-based; set-up: dose 10 mg/kg, route intraperitoneal; settings: ip
[38] = Maximum concentration achieved in rat brain when administered intravenously at a dose of 10 mg/kg; assay type: ADME, organism-based; set-up: dose 10 mg/kg, route intravenous; settings: iv; outline: as §1
[39] = Bioavailability in rat (dose 10 mg/kg p.o.); assay type: ADME, organism-based; settings: in vivo, po
[40] = Plasma concentration after 1 hr at a dose of 100 mg/kg when administered perorally; settings: po
[41] = Plasma concentration after 2 hr at a dose of 10 mg/kg when administered perorally; settings: po
[42] = Clearance rate in rat plasma when administered intraperitoneally at a dose of 10 mg/kg; assay type: ADME, organism-based; set-up: dose 10 mg/kg, route intraperitoneal; settings: ip, read-out: Clp (converted); outline: as §2
[43] = system: Rattus norvegicus; experiment: Area under curve was evaluated in rat plasma when administered perorally at a dose of 100 mg/kg for 4 or 6 hours; assay type: ADME, organism-based; set-up: dose 100 mg/kg, route oral; settings: in vivo, po; outline: as §2
[44] = Plasma concentration after 1 hr at a dose of 10 mg/kg when administered intravenously; settings: iv
[45] = Half-life in rat plasma when administered intraperitoneally at a dose of 10 mg/kg; assay type: ADME, organism-based; set-up: dose 10 mg/kg, route intraperitoneal; settings: ip; outline: as §2
[46] = Plasma concentration after 0.5 hr at a dose of 10 mg/kg when administered perorally; settings: po
[47] = Brain concentration after 0.5 h at a dose of 10 mg/kg when administered intraperitoneally; settings: ip
[48] = Maximum concentration achieved in rat plasma when administered perorally at a dose of 10 mg/kg; assay type: ADME, organism-based; set-up: dose 10 mg/kg, route oral; settings: po; outline: as §1

N[C@](CC1c2ccccc2Oc2ccccc21)(C(=O)O)[C@H]1C[C@@H]1C(=O)O
AUC [1]: 120 ng·h/mL
half-life [2]: 326 min
AUC [3]: 701 ng·h/mL
Tmax [4]: 15 min
AUC [5]: 1660 ng·h/mL
concentration at 0.25 h [6]: 211 ng/g
Tmax [7]: 30 min
concentration at 1 h [8]: 16.4 ng/g
concentration at 0.5 h [9]: 5.1 ng/g
concentration at 0.5 h [10]: 243 ng/g
AUC [11]: 12800 ng·h/mL
concentration at 2 h [12]: 1120 ng/mL
Tmax [13]: 30 min
Tmax [14]: 240 min
AUC [15]: 217 ng·h/mL
AUC [16]: 774 ng·h/mL
pIC50 [17]: 8.54
concentration at 0.25 h [18]: 12000 ng/mL
Bioavailabiility [19]: 152%
Cmax [20]: 246 ng/g
concentration at 6 h [21]: 102 ng/mL
concentration at 1 h [22]: 48.3 ng/mL
concentration at 4 h [23]: 28.3 ng/mL
AUC [24]: 1840 ng·h/mL
half-life [25]: 116 min
Tmax [26]: 15 min
half-life [27]: 28.8 min
concentration at 0.25 h [28]: 234 ng/g
concentration at 2 h [29]: 23.9 ng/g
Tmax [30]: 30 min
Cmax [31]: 30 ng/g
Tmax [32]: 360 min
AUC [33]: 26.4 ng·h/mL
concentration at 1 h [34]: 188 ng/g
concentration at 0.5 h [35]: 1.7 ng/g
concentration at 2 h [36]: 3 ng/g
half-life [37]: 285 min
Cmax [38]: 243 ng/g
F [39]: 2%
bioavailability [39]: 3.4%
concentration at 1 h [40]: 475 ng/mL
concentration at 2 h [41]: 50 ng/mL
CL/F [42]: 13 mL/min/kg
AUC [43]: 1380 ng·h/mL
concentration at 1 h [44]: 2440 ng/mL
half-life [45]: 26.4 min
concentration at 0.5 h [46]: 64.1 ng/mL
concentration at 0.5 h [47]: 246 ng/g
Cmax [48]: 64.1 ng/mL
